Measurements reported in ChEMBL document CHEMBL1240492, “3D-QSAR studies of latrunculin-based actin polymerization inhibitors using CoMFA and CoMSIA approaches” (Eur J Med Chem, 2010).

What follows are compounds tested on MCF7 (assay: Antiproliferative activity against human MCF7 cells after 72 hrs by MTT assay). Settings: MCF7, 72 h.
Type: functional, cell-based
Outline: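 MCF7 breast cancer cells in exponential growth seeded at 8 × 10^3 cells/well and left 24 h to attach. Medium was then switched to serum-free RPMI containing compound at […]. Cells were cultured 72 h at 37 °C in 5% CO2, then given MTT for 4 h and solubilized. A570 was converted to cell number using a hemocytometer-based standard curve. IC50 was obtained by nonlinear regression of log concentration versus cells/well.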
`C/C1=C/C(=O)O[C@@H]2C[C@@H](CC[C@H](C)/C=C\CC1)O[C@@](O)([C@@H]1CSC(=O)N1)C2` [LATRUNCULIN B] gave an IC50 of 1.91 µM.
Work on `CO[C@]1([C@@H]2CSC(=O)N2Cc2ccccc2)C[C@H]2C[C@@H](CC[C@H](C)/C=C\C=C\CC/C(C)=C\C(=O)O2)O1` yielded an IC50 of 1.28 µM.
`CO[C@]1([C@@H]2CSC(=O)N2C2CCCC2)C[C@H]2C[C@@H](CC[C@H](C)/C=C\C=C\CC/C(C)=C\C(=O)O2)O1` gave an IC50 of 5.2 µM.
With `C/C1=C/C(=O)O[C@@H]2C[C@@H](CC[C@H](C)/C=C\C=C\CC1)O[C@@](OC(=O)NCCBr)([C@@H]1CSC(=O)N1)C2` the IC50 was 19.4 µM.
With `CO[C@]1([C@@H]2CSC(=O)N2CCCO)C[C@H]2C[C@@H](CC[C@H](C)/C=C\C=C\CC/C(C)=C\C(=O)O2)O1` the IC50 was 19.2 µM.
`CO[C@]1([C@@H]2CSC(=O)N2)C[C@H]2C[C@@H](CC[C@H](C)/C=C\CC/C(C)=C\C(=O)O2)O1` [15-METHOXYLATRUNCULIN B] gave an IC50 of 19.3 µM.
`CCCCCCCCO[C@]1([C@@H]2CSC(=O)N2)C[C@H]2C[C@@H](CC[C@H](C)/C=C\CC/C(C)=C\C(=O)O2)O1` [15-O-OCTYLLATRUNCULIN B] was tested, and the IC50 was 50.1 µM.
`C/C1=C/C(=O)O[C@@H]2C[C@@H](CC[C@H](C)/C=C\C=C\CC1)O[C@@](OC(=O)NCCCCl)([C@@H]1CSC(=O)N1)C2` showed an IC50 of 25.7 µM.
`CCCCO[C@]1([C@@H]2CSC(=O)N2)C[C@H]2C[C@@H](CC[C@H](C)/C=C\CC/C(C)=C\C(=O)O2)O1` [15-O-BUTYLLATRUNCULIN B] was tested, and the IC50 was 50.1 µM.
`C/C1=C/C(=O)O[C@@H]2C[C@@H](CC[C@H](C)/C=C\C=C\CC1)O[C@@](OC(=O)c1ccccc1)([C@@H]1CSC(=O)N1)C2` gave an IC50 of 1.92 µM.
`C/C1=C/C(=O)O[C@@H]2C[C@@H](CC[C@H](C)/C=C\C=C\CC1)O[C@@](OC(=O)NCCCl)([C@@H]1CSC(=O)N1)C2` showed an IC50 of 17.3 µM.
With `C/C1=C/C(=O)O[C@@H]2C[C@@H](CC[C@H](C)/C=C\C=C\CC1)O[C@@](O)([C@@H]1CSC(=O)N1Cc1ccccc1)C2` the IC50 was 1.59 µM.
`C/C1=C/C(=O)O[C@@H]2C[C@@H](CC[C@H](C)/C=C\C=C\CC1)O[C@@](O)([C@@H]1CSC(=O)N1CO)C2` was tested, and the IC50 was 8.34 µM.
Compound `C/C1=C/C(=O)O[C@@H]2C[C@@H](CC[C@H](C)/C=C\C=C\CC1)O[C@@](O)([C@@H]1CSC(=O)N1)C2` [LATRUNCULIN A] has an IC50 of 2.08 µM.
Work on `C/C1=C/C(=O)O[C@@H]2C[C@@H](CC[C@H](C)/C=C\C=C\CC1)O[C@@](OC(=O)NCc1ccccc1)([C@@H]1CSC(=O)N1)C2` yielded an IC50 of 3.5 µM.
With `CCN1C(=O)SC[C@H]1[C@@]1(O)C[C@H]2C[C@@H](CC[C@H](C)/C=C\C=C\CC/C(C)=C\C(=O)O2)O1` the IC50 was 1.05 µM.
`C/C1=C/C(=O)O[C@@H]2C[C@@H](CC[C@H](C)/C=C\C=C\CC1)O[C@@](OC(=O)Nc1ccccc1)([C@@H]1CSC(=O)N1)C2` gave an IC50 of 7.69 µM.
`COc1ccc(CC(=O)N2C(=O)SC[C@H]2[C@@]2(OC)C[C@H]3C[C@@H](CC[C@H](C)/C=C\C=C\CC/C(C)=C\C(=O)O3)O2)cc1` was tested, and the IC50 was 15.4 µM.
For `CO[C@]1([C@@H]2CSC(=O)N2C(=O)c2ccccc2)C[C@H]2C[C@@H](CC[C@H](C)/C=C\C=C\CC/C(C)=C\C(=O)O2)O1`, the IC50 was 1.82 µM.
Work on `CCN1C(=O)SC[C@H]1[C@@]1(OC)C[C@H]2C[C@@H](CC[C@H](C)/C=C\C=C\CC/C(C)=C\C(=O)O2)O1` yielded an IC50 of 20.7 µM.
For `CO[C@]1([C@@H]2CSC(=O)N2)C[C@H]2C[C@@H](CC[C@H](C)/C=C\C=C\CC/C(C)=C\C(=O)O2)O1`, the IC50 was 10.2 µM.
Work on `C/C1=C/C(=O)O[C@@H]2C[C@@H](CC[C@H](C)/C=C\CC1)O[C@@](O)([C@@H]1CSC(=O)N1CO)C2` [N-HYDROXYMETHYLLATRUNCULIN B] yielded an IC50 of 2.35 µM.
`CC(=O)N1C(=O)SC[C@H]1[C@@]1(O)C[C@H]2C[C@@H](CC[C@H](C)/C=C\CC/C(C)=C\C(=O)O2)O1` [N-ACETYLLATRUNCULIN B] gave an IC50 of 4.3 µM.
For `CO[C@]1([C@@H]2CSC(=O)N2C)C[C@H]2C[C@@H](CC[C@H](C)/C=C\C=C\CC/C(C)=C\C(=O)O2)O1`, the IC50 was 13.1 µM.
For `C/C1=C/C(=O)O[C@@H]2C[C@@H](CC[C@H](C)/C=C\C=C\CC1)O[C@@](OCCc1ccccc1)([C@@H]1CSC(=O)N1)C2`, the IC50 was 10 µM.
